Test results from ChEMBL document CHEMBL1671684, “In vitro resistance profile of the hepatitis C virus NS3/4A protease inhibitor TMC435” (Antimicrob Agents Chemother, 2010).

Key:
Hepatitis C virus [1] = assay: Antiviral activity against Hepatitis C virus subtype 1b expressing NS3 F43I mutant infected in HuH7 cells after 48 hrs by luciferase reporter assay; format: functional, organism-based, Hepacivirus hominis; conditions: genotype 1b, Huh-7, 48 h
Procedure, shortened: (§1)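 Genotype 1b con1 subgenomic bicistronic replicon (clone ET) with luciferase reporter and adaptive mutations E1202G, T1280I, K1846T, carrying site-directed NS3 single or double mutations. 10 μg wild-type or mutant replicon RNA electroporated into Huh7-lunet cells, seeded 4,000 cells/well over a nine-point inhibitor dilution series, 48 h at 37°C, 5% CO2, then luminescence read. EC50 taken as median of individual experiments; fold change relative to parental replicon EC50.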

Hepatitis C virus [2] = assay: Antiviral activity against Hepatitis C virus subtype 1b expressing NS3 F43V mutant infected in HuH7 cells after 48 hrs by luciferase reporter assay; format: functional, organism-based, Hepacivirus hominis; conditions: genotype 1b, Huh-7, 48 h; procedure, shortened: as §1
Hepatitis C virus [3] = assay: Antiviral activity against Hepatitis C virus subtype 1b expressing NS3 Q80H mutant infected in HuH7 cells after 48 hrs by luciferase reporter assay; format: functional, organism-based, Hepacivirus hominis; conditions: genotype 1b, Huh-7, 48 h; procedure, shortened: as §1
Hepatitis C virus [4] = assay: Antiviral activity against Hepatitis C virus subtype 1b expressing NS3 Q80G mutant infected in HuH7 cells after 48 hrs by luciferase reporter assay; format: functional, organism-based, Hepacivirus hominis; conditions: genotype 1b, Huh-7, 48 h; procedure, shortened: as §1
Hepatitis C virus [5] = assay: Antiviral activity against Hepatitis C virus subtype 1b expressing NS3 S138T mutant infected in HuH7 cells after 48 hrs by luciferase reporter assay; format: functional, organism-based, Hepacivirus hominis; conditions: genotype 1b, Huh-7, 48 h; procedure, shortened: as §1
Hepatitis C virus [6] = assay: Antiviral activity against Hepatitis C virus subtype 1b expressing NS3 R155I mutant infected in HuH7 cells after 48 hrs by luciferase reporter assay; format: functional, organism-based, Hepacivirus hominis; conditions: genotype 1b, Huh-7, 48 h; procedure, shortened: as §1
Hepatitis C virus [7] = assay: Antiviral activity against Hepatitis C virus subtype 1b expressing NS3 R155K mutant infected in HuH7 cells after 48 hrs by luciferase reporter assay; format: functional, organism-based, Hepacivirus hominis; conditions: genotype 1b, Huh-7, 48 h; procedure, shortened: as §1
Hepatitis C virus [8] = assay: Antiviral activity against Hepatitis C virus subtype 1b expressing NS3 A156T mutant infected in HuH7 cells after 48 hrs by luciferase reporter assay; format: functional, organism-based, Hepacivirus hominis; conditions: genotype 1b, Huh-7, 48 h; procedure, shortened: as §1
Hepatitis C virus [9] = assay: Antiviral activity against Hepatitis C virus subtype 1b expressing NS3 A156V mutant infected in HuH7 cells after 48 hrs by luciferase reporter assay; format: functional, organism-based, Hepacivirus hominis; conditions: genotype 1b, Huh-7, 48 h; procedure, shortened: as §1
Hepatitis C virus [10] = assay: Antiviral activity against Hepatitis C virus subtype 1b expressing NS3 D168T mutant infected in HuH7 cells after 48 hrs by luciferase reporter assay; format: functional, organism-based, Hepacivirus hominis; conditions: genotype 1b, Huh-7, 48 h; procedure, shortened: as §1
Hepatitis C virus [11] = assay: Antiviral activity against Hepatitis C virus subtype 1b expressing NS3 D168H mutant infected in HuH7 cells after 48 hrs by luciferase reporter assay; format: functional, organism-based, Hepacivirus hominis; conditions: genotype 1b, Huh-7, 48 h; procedure, shortened: as §1
Hepatitis C virus [12] = assay: Antiviral activity against Hepatitis C virus subtype 1b expressing NS3 D168V mutant infected in HuH7 cells after 48 hrs by luciferase reporter assay; format: functional, organism-based, Hepacivirus hominis; conditions: genotype 1b, Huh-7, 48 h; procedure, shortened: as §1
Hepatitis C virus [13] = assay: Antiviral activity against Hepatitis C virus subtype 1b expressing NS3 V170T mutant infected in HuH7 cells after 48 hrs by luciferase reporter assay; format: functional, organism-based, Hepacivirus hominis; conditions: genotype 1b, Huh-7, 48 h; procedure, shortened: as §1
Hepatitis C virus [14] = assay: Antiviral activity against Hepatitis C virus subtype 1b expressing NS3 F43S and Q80R mutant infected in HuH7 cells after 48 hrs by luciferase reporter assay; format: functional, organism-based, Hepacivirus hominis; conditions: genotype 1b, Huh-7, 48 h; procedure, shortened: as §1
Hepatitis C virus [15] = assay: Antiviral activity against Hepatitis C virus subtype 1b expressing NS3 Q80H and D168E mutant infected in HuH7 cells after 48 hrs by luciferase reporter assay; format: functional, organism-based, Hepacivirus hominis; conditions: genotype 1b, Huh-7, 48 h; procedure, shortened: as §1
Hepatitis C virus [16] = assay: Ratio of EC50 for Hepatitis C virus subtype 1b expressing NS3 V36 M mutant to EC50 for Hepatitis C virus subtype 1b expressing WT NS3 infected in HuH7 cells after 48 hrs by luciferase reporter assay; format: functional, Hepacivirus hominis, genotype 1b, Huh-7
Procedure, shortened: (§2)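 Transient replicon assay: site-directed single or multiple NS3 mutations engineered into genotype 1b (con1, clone ET) subgenomic bicistronic replicon with luciferase reporter and adaptive mutations E1202G, T1280I, K1846T. Huh7-lunet cells electroporated with 10 μg wild-type or mutant replicon RNA, seeded 4,000 cells/well with nine-point inhibitor dilution; 48 h, 37°C, 5% CO2; luminescence read-out. EC50 as median of individual experiments; fold change versus parental replicon EC50.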

Hepatitis C virus [17] = assay: Ratio of EC50 for Hepatitis C virus subtype 1b expressing NS3 F43V mutant to EC50 for Hepatitis C virus subtype 1b expressing WT NS3 infected in HuH7 cells after 48 hrs by luciferase reporter assay; format: functional, Hepacivirus hominis, genotype 1b, Huh-7; procedure, shortened: as §2
Hepatitis C virus [18] = assay: Ratio of EC50 for Hepatitis C virus subtype 1b expressing NS3 T54A mutant to EC50 for Hepatitis C virus subtype 1b expressing WT NS3 infected in HuH7 cells after 48 hrs by luciferase reporter assay; format: functional, Hepacivirus hominis, genotype 1b, Huh-7; procedure, shortened: as §2
Hepatitis C virus [19] = assay: Ratio of EC50 for Hepatitis C virus subtype 1b expressing NS3 Q80K mutant to EC50 for Hepatitis C virus subtype 1b expressing WT NS3 infected in HuH7 cells after 48 hrs by luciferase reporter assay; format: functional, Hepacivirus hominis, genotype 1b, Huh-7; procedure, shortened: as §2
Hepatitis C virus [20] = assay: Ratio of EC50 for Hepatitis C virus subtype 1b expressing NS3 Q80G mutant to EC50 for Hepatitis C virus subtype 1b expressing WT NS3 infected in HuH7 cells after 48 hrs by luciferase reporter assay; format: functional, Hepacivirus hominis, genotype 1b, Huh-7; procedure, shortened: as §2
Hepatitis C virus [21] = assay: Ratio of EC50 for Hepatitis C virus subtype 1b expressing NS3 R109K mutant to EC50 for Hepatitis C virus subtype 1b expressing WT NS3 infected in HuH7 cells after 48 hrs by luciferase reporter assay; format: functional, Hepacivirus hominis, genotype 1b, Huh-7; procedure, shortened: as §2
Hepatitis C virus [22] = assay: Ratio of EC50 for Hepatitis C virus subtype 1b expressing NS3 R155T mutant to EC50 for Hepatitis C virus subtype 1b expressing WT NS3 infected in HuH7 cells after 48 hrs by luciferase reporter assay; format: functional, Hepacivirus hominis, genotype 1b, Huh-7; procedure, shortened: as §2
Hepatitis C virus [23] = assay: Ratio of EC50 for Hepatitis C virus subtype 1b expressing NS3 A156S mutant to EC50 for Hepatitis C virus subtype 1b expressing WT NS3 infected in HuH7 cells after 48 hrs by luciferase reporter assay; format: functional, Hepacivirus hominis, genotype 1b, Huh-7; procedure, shortened: as §1
Hepatitis C virus [24] = assay: Ratio of EC50 for Hepatitis C virus subtype 1b expressing NS3 A156T mutant to EC50 for Hepatitis C virus subtype 1b expressing WT NS3 infected in HuH7 cells after 48 hrs by luciferase reporter assay; format: functional, Hepacivirus hominis, genotype 1b, Huh-7; procedure, shortened: as §1
Hepatitis C virus [25] = assay: Ratio of EC50 for Hepatitis C virus subtype 1b expressing NS3 D168N mutant to EC50 for Hepatitis C virus subtype 1b expressing WT NS3 infected in HuH7 cells after 48 hrs by luciferase reporter assay; format: functional, Hepacivirus hominis, genotype 1b, Huh-7; procedure, shortened: as §2
Hepatitis C virus [26] = assay: Ratio of EC50 for Hepatitis C virus subtype 1b expressing NS3 D168Y mutant to EC50 for Hepatitis C virus subtype 1b expressing WT NS3 infected in HuH7 cells after 48 hrs by luciferase reporter assay; format: functional, Hepacivirus hominis, genotype 1b, Huh-7; procedure, shortened: as §2
Hepatitis C virus [27] = assay: Ratio of EC50 for Hepatitis C virus subtype 1b expressing NS3 D168H mutant to EC50 for Hepatitis C virus subtype 1b expressing WT NS3 infected in HuH7 cells after 48 hrs by luciferase reporter assay; format: functional, Hepacivirus hominis, genotype 1b, Huh-7; procedure, shortened: as §2
Hepatitis C virus [28] = assay: Ratio of EC50 for Hepatitis C virus subtype 1b expressing NS3 D168V mutant to EC50 for Hepatitis C virus subtype 1b expressing WT NS3 infected in HuH7 cells after 48 hrs by luciferase reporter assay; format: functional, Hepacivirus hominis, genotype 1b, Huh-7; procedure, shortened: as §2
Hepatitis C virus [29] = assay: Ratio of EC50 for Hepatitis C virus subtype 1b expressing NS3 F43S and Q80R mutant to EC50 for Hepatitis C virus subtype 1b expressing WT NS3 infected in HuH7 cells after 48 hrs by luciferase reporter assay; format: functional, Hepacivirus hominis, genotype 1b, Huh-7; procedure, shortened: as §2
Hepatitis C virus [30] = assay: Ratio of EC50 for Hepatitis C virus subtype 1b expressing NS3 Q80K and R155K mutant to EC50 for Hepatitis C virus subtype 1b expressing WT NS3 infected in HuH7 cells after 48 hrs by luciferase reporter assay; format: functional, Hepacivirus hominis, genotype 1b, Huh-7; procedure, shortened: as §2
Hepatitis C virus [31] = assay: Ratio of EC50 for Hepatitis C virus subtype 1b expressing NS3 Q80R and R155K mutant to EC50 for Hepatitis C virus subtype 1b expressing WT NS3 infected in HuH7 cells after 48 hrs by luciferase reporter assay; format: functional, Hepacivirus hominis, genotype 1b, Huh-7; procedure, shortened: as §2

SMILES | EC50 (Hepatitis C virus [4]) [nM] | EC50 (Hepatitis C virus [7]) [nM] | EC50 (Hepatitis C virus [8]) [nM] | EC50 (Hepatitis C virus [9]) [nM] | EC50 (Hepatitis C virus [10]) [nM] | EC50 (Hepatitis C virus [11]) [nM] | Ratio EC50 (Hepatitis C virus [16]) | Ratio EC50 (Hepatitis C virus [18]) | Ratio EC50 (Hepatitis C virus [19]) | Ratio EC50 (Hepatitis C virus [20]) | Ratio EC50 (Hepatitis C virus [21]) | Ratio EC50 (Hepatitis C virus [22]) | Ratio EC50 (Hepatitis C virus [23]) | Ratio EC50 (Hepatitis C virus [24]) | Ratio EC50 (Hepatitis C virus [25]) | Ratio EC50 (Hepatitis C virus [26]) | Ratio EC50 (Hepatitis C virus [27]) | Ratio EC50 (Hepatitis C virus [30]) | other results
COc1ccc2c(O[C@@H]3C[C@H]4C(=O)N[C@]5(C(=O)NS(=O)(=O)C6CC6)C[C@H]5/C=C\CCCCN(C)C(=O)[C@@H]4C3)cc(-c3nc(C(C)C)cs3)nc2c1C [SIMEPREVIR] | 22 | 260 | 377 | 2150 | 4090 | 5660 | 2 | 0.6 | 7.7 | 1.8 | 0.7 | 24 | 0.3 | 44 | 6.6 | 666 | 368 | 364 | EC50 (Hepatitis C virus [1]): 562 nM; EC50 (Hepatitis C virus [2]): 626 nM; EC50 (Hepatitis C virus [3]): 41 nM; EC50 (Hepatitis C virus [5]): 77 nM; EC50 (Hepatitis C virus [6]): 6.6 nM; EC50 (Hepatitis C virus [12]): 17900 nM; EC50 (Hepatitis C virus [13]): 52 nM; EC50 (Hepatitis C virus [14]): 1820 nM; EC50 (Hepatitis C virus [15]): 1360 nM; Ratio EC50 (Hepatitis C virus [17]): 99; Ratio EC50 (Hepatitis C virus [28]): 2591; Ratio EC50 (Hepatitis C virus [29]): 286; Ratio EC50 (Hepatitis C virus [31]): 270
CCC[C@H](NC(=O)[C@@H]1[C@H]2CCC[C@H]2CN1C(=O)[C@@H](NC(=O)[C@@H](NC(=O)c1cnccn1)C1CCCCC1)C(C)(C)C)C(=O)C(=O)NC1CC1 [TELAPREVIR] | 202 | 1470 | 20300 | 15500 | 181 | 102 | 10 | 7.5 | 0.5 | 1.2 | 0.8 | 74 | 20 | 105 | 1.2 | 1.2 | 0.7 | 4.6 | 
